Source: PubChem
Hits are enriched below; roughly 3.7% of the tested compounds scored in any of these assays.
Kir21 inh = inhibitors of mouse Kir2.1 inward-rectifier potassium channel; P35561; HEK293-Kir2.1, FluxOR thallium flux fluorescence; hits give low values; B-score at 10 µM; hit rate 0.85% among 310,000; AID 1672;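 active = fluorescence ratio B-score at or below minus 3 SD of library scores, with starting-brightness B-score within 2 SD, cut at about -4.2 in these data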;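 also: channel flux triggered by added potassium and thallium sulfate stimulus; B-score of peak minus minimum fluorescence over baseline after thallium stimulus; more negative B-score means stronger Kir2.1 block with less thallium influx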
KCNK3 inh = human KCNK3 channel inhibition, primary screen; hit rate 0.84% among 340,000; CHO-KCNK3 thallium flux, FluxOR fluorescence; hits give low values; B-score at 10 µM; O14649;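 active = B-score under library mean minus 4 SD, starting fluorescence ratio at most library mean plus 5 SD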;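 also: more negative B-score means stronger inhibition of thallium flux through KCNK3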
KCNK9 block = blocks the human KCNK9 two-pore domain potassium channel; Q9NPC2; hit rate 1.2% among 310,000; B-score at 10 µM; HEK293 KCNK9, FluxOR thallium flux fluorescence; hits give low values;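 active = ratio B-score over 3 SD below the library mean, with starting fluorescence within 5 SD of its mean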;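 also: negative B-score means less thallium flux so channel inhibition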
Target sequence (Q9NPC2 whole entry, looked up, the tested form may be a part): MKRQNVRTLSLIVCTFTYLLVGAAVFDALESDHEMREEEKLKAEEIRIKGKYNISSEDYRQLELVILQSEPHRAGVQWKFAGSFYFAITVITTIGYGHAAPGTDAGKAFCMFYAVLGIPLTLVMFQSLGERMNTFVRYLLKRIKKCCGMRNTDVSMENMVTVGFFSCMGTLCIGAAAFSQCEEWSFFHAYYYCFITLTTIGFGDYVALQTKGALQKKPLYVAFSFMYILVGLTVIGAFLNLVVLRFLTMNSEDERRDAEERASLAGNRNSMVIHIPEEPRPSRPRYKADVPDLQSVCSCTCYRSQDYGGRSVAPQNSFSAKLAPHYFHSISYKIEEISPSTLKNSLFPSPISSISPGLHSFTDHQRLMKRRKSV
KCNQ1 pot = potentiators or activators of human KCNQ1 potassium channel. P51787. CHO-K1 KCNQ1, thallium flux FluxOR fluorescence; hits give high values. B-score at 10 µM. hit rate 0.35% among 310,000;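 active = fluorescence ratio B-score, a plate-corrected score, at least three library SD, with initial intensity B-score within 5 SD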
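Assay system: stable KCNQ1 CHO-K1 line; medium: assay buffer, equal DMSO in all wells; timing: 90 min dye loading and 20 min compound exposure, both at room temperature; technique: kinetic FluxOR thallium fluorescence, 10-s 1-Hz baseline, 110-s post-stimulus read; read-out basis: B score of baseline-normalized fluorescence ratio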
hERG protect = hERG (human) protection from proarrhythmic block. CHO-hERG, FluxOR thallium flux, dofetilide IC70 present. hit rate 0.51% among 310,000. Q12809. activation (rescue from dofetilide block), less the hit threshold, % at 10 µM;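 active = activation above the mean of controls blocked by dofetilide plus 5 SD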;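 also: thallium influx through hERG after potassium depolarization seen as dye fluorescence rise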
KCNQ1 inh = human KCNQ1 channel inhibition; B-score at 10 µM; CHO-K1 KCNQ1, FluxOR thallium flux fluorescence; hits give high values; P51787; hit rate 1.3% among 310,000;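 active = compounds whose thallium flux B-score, printed positive for inhibition, exceeds three library SD while starting fluorescence stays within three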;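 also: channel opened by potassium depolarization with thallium stimulus after 20 min compound exposure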
* = called active by the depositor; i = inactive; x = no result given.

SMILES	Kir21 inh	KCNK3 inh	KCNK9 block	KCNQ1 pot	hERG protect	KCNQ1 inh
O=C(Nc1ccccc1)OCCN1CCN(Cc2ccccc2)CCC1=O	0.15	i	i	i	-4.2	i
O=C(Nc1ccc(C(F)(F)F)cc1)N1CCN(c2ccnc3cc(Cl)ccc23)CC1	-0.43	i	i	i	-10.1	6*
CCN(CC)CCOC(=O)c1ccc(NC(=O)c2ccc(Cl)c(S(=O)(=O)N3CCCCCC3)c2)cc1	1.41	i	i	i	-22.6	i
COC(=O)c1cc2c(n1S(=O)(=O)c1ccc(C)cc1)C(=O)C(=O)c1[nH]cc(C(=O)OCc3ccccc3)c1-2	x	i	x	x	x	x
Cc1ccc(NC(=S)N(CCN(C)C)C(C)c2ccco2)cc1Cl (stereo unspecified)	1.21	i	i	i	-6.6	i
Cc1cc2ccccn2c1C(=S)NC(=O)c1ccccc1	1.29	i	i	26*	33.6*	i
COc1ccc(-c2c[n+]3c(n2-c2ccc(C)cc2)CCCCC3)cc1	-3.64	i	i	i	-21.6	9*
COc1ccccc1N(C)S(=O)(=O)c1ccc(C(=O)Nc2cccc(S(=O)(=O)N3CCOCC3)c2)cc1	x	i	x	x	x	x
COc1ccc(NC(=S)N2CCN(C/C=C/c3ccccc3)CC2)c(OC)c1	-0.55	i	i	i	-6.2	i
O=C(NNC(=S)NCCc1ccccc1)c1ccc(Br)s1	-0.22	i	i	i	-2.6	8*
Cc1[nH]c(-c2ccccn2)nc(=S)c1Cl	2.59	i	i	41*	51.7*	i
O=C(c1cc(S(=O)(=O)N2CCOCC2)ccc1F)N(CCc1ccccc1)Cc1ccccc1	0.04	i	i	i	-10.9	i
CCC(C(=O)Nc1ccccc1-c1ccccc1)c1ccccc1 (stereo unspecified)	-4.9*	i	i	i	-10.4	i
CCC(NC(=O)c1[nH]c(C)c(C(C)=O)c1C)c1ccc(Br)cc1 (stereo unspecified)	-0.32	i	i	i	-11.6	6*
CCOC(=O)c1ccc(NC(=S)NNC(=O)c2cc(-c3cccnc3)nc3ccccc23)cc1	-0.18	i	i	i	-22.2	10*
N#C/C(=C\c1ccc(N2CCOCC2)o1)C(=O)Nc1ccc(O)cc1	-5.4	i	i	i	-25.4	7*
CCCOP(=O)(c1ccccc1)c1ccccc1	0.84	i	i	i	-5.0	i
COc1cccc(NC(=O)CCN2C(=O)C3CC=CCC3C2=O)c1 (stereo unspecified)	0.45	i	i	i	-8.3	i
Cc1ccc(S(=O)(=O)N(C)c2ccc(C)c([N+](=O)[O-])c2)cc1	0.3	i	i	i	-12.8	i
Cc1cc(O)cc2c1C(=O)/C(=C/c1ccco1)O2	-5.98	i	i	i	-11.4	11*
Cc1cccc(C(=O)NNC(=O)C(=O)NC(C)(C)C)c1	0.81	i	i	i	-2.2	i
Cc1c(C(N)=O)c(-c2ccccc2)nn1-c1ccccc1	2.12	i	i	i	-7.2	i
COc1cc(CNC2CCCCCC2)cc(OC)c1O	-0.28	i	i	i	2.0	i
O=C(NC(=S)Nc1nc(-c2ccccc2)cs1)c1ccco1	-0.15	i	i	30*	24.7*	i
CCN(CC)c1ccc(NC(=S)NC(=O)c2ccco2)cc1	-0.23	i	i	35*	52.9*	i
SMILES	Kir21 inh	KCNK3 inh	KCNK9 block	KCNQ1 pot	hERG protect	KCNQ1 inh
O=C(NC1CC1)C1=C[C@H](c2csc3ccccc23)C[C@H](OCc2ccc(CO)cc2)O1	-1.11	i	i	i	-9.9	i
c1ccc(C2=Nc3c(ccc4ccccc34)C(c3ccncc3)=NN2)cc1	0.13	i	-7.7*	i	-11.1	i
Cc1ccc(-c2nc3ncccc3o2)cc1NC(=O)c1cccs1	0.04	i	i	i	-5.0	i
O=c1cc(CN2CCN(C/C=C/c3ccccc3)CC2)c2cc(O)c(-c3ccccc3)cc2o1	0.91	i	i	i	-10.2	i
Cc1sc2ncnc(N3CCCCC3C)c2c1C (stereo unspecified)	-1.41	i	i	i	-13.9	i
CCc1ccc(/C=C\C(=O)N2CCCC2)cc1	-0.75	i	i	i	-6.0	i
O=C(Nc1ccc(OCC(=O)N2CCOCC2)cc1)c1ccccc1F	-1.53	i	i	i	-5.5	i
CCCCCc1cc(OC)cc2c1C(=O)OC(C)(C)O2	x	-10.9*	x	x	x	x
CC(NCc1ccc(OCc2ccc(Cl)cc2)cc1)C(O)c1ccccc1 (stereo unspecified)	0.09	i	i	i	-36.6	i
CCc1ccc(NC(=S)N2CCN(c3cccc(OC)c3)CC2)cc1	0.02	i	i	i	-11.7	i
CC(C)(C)c1cc(C(=O)NNC(=O)c2ccc(Cl)cc2)no1	0.09	i	i	18*	5.7*	i
NS(=O)(=O)c1cccc(NC(=O)CN2CCc3ccccc32)c1	-0.72	i	i	i	-11.2	i
CCCC(C)NCC(=O)Nc1ccccc1-c1ccccc1 (stereo unspecified)	-4.51*	i	i	i	-4.7	i
Cc1ccc(-c2nc3ccccc3o2)cc1NC(=O)c1ccc2c(c1)OCO2	-0.35	i	i	i	-13.7	i
O=C(NCc1ccc2c(c1)OCO2)c1ccc(CSCc2cccc(Cl)c2)o1	-0.37	i	-7.49*	i	-13.7	i
COc1ccccc1CNCC(O)Cn1c2ccccc2c2ccccc21 (stereo unspecified)	-13.3*	i	i	i	-25.0	i
CCCN(CC(=O)Nc1ccccc1Br)CC(=O)Nc1ccc(F)c(F)c1F	-0.63	i	-7.01*	i	-7.8	i
Cc1cccc(NCc2ccccc2OCc2ccccc2F)c1	-0.06	i	-7.46*	i	-12.9	9*
CC(C)Cc1nnc(NC(=O)CCC(=O)NC2CCCC2)s1	0.7	i	i	i	-2.6	i
COc1cc(OCc2ccc(C)cc2)ccc1CNC[C@H]1O[C@@H](n2cnc(C(N)=O)n2)[C@H](O)[C@@H]1O	x	i	x	x	x	x
